Measured values as given in ChEMBL document CHEMBL4373711, “Development of 3,5-Dinitrophenyl-Containing 1,2,4-Triazoles and Their Trifluoromethyl Analogues as Highly Efficient Antitubercular Agents Inhibiting Decaprenylphosphoryl-β-d-ribofuranose 2'-Oxidase” (J Med Chem, 2019).
Values after ≈ are worked out from the molar mass of the structure shown.

Columns and labels:
[1] = Selectivity index, ratio of IC50 for human A431 cells to MIC>99 for antimycobacterial activity against multi-drug resistant Mycobacterium tuberculosis 7357/1998 after 14 days; type: toxicity; conditions: read-out: Selectivity Index
[2] = Selectivity index, ratio of IC50 for human HepG2 cells to MIC>99 for antimycobacterial activity against multi-drug resistant Mycobacterium tuberculosis 8666/2010 after 21 days; type: toxicity; conditions: read-out: Selectivity Index
Method in brief: (§1)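 SI from HepG2 IC50 and M. tuberculosis MIC. HepG2 cells: DMEM + 10% FBS + 1 mM pyruvate, 10,000/well, 48 h treatment, 0.1% DMSO and 10% SDS controls, MTS absorbance at 490 nm.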

[3] = Selectivity index, ratio of IC50 for human HepG2 cells to MIC>99 for antimycobacterial activity against multi-drug resistant Mycobacterium tuberculosis Praha 4 after 21 days; type: toxicity; conditions: read-out: Selectivity Index; method in brief: as §1
[4] = tested on: Mycobacterium tuberculosis; assay: Antimycobacterial activity against multi-drug resistant Mycobacterium tuberculosis 8666/2010 after 21 days; type: functional; conditions: 8666/2010, 504 h
Method in brief: (§2)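 M. tuberculosis strains (H37Rv and clinical MDR/XDR isolates) tested by microdilution in Šula's semisynthetic medium. Compounds were dissolved in DMSO and tested at 32 to 0.03 µM in twofold steps. Inoculum was a 1.0 McFarland suspension diluted 10-3. Plates were incubated at 37 °C and read at 14 and 21 days.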

[5] = tested on: Mycobacterium tuberculosis; assay: Antimycobacterial activity against multi-drug resistant Mycobacterium tuberculosis 9449/2007 after 14 days; type: functional; conditions: 9449/2007, 336 h; method in brief: as §2
[6] = tested on: Mycobacterium tuberculosis; assay: Antimycobacterial activity against multi-drug resistant Mycobacterium tuberculosis 7357/1998 after 21 days; type: functional; conditions: 7357/1998, 504 h; method in brief: as §2
[7] = Selectivity index, ratio of IC50 for human A431 cells to MIC>99 for antimycobacterial activity against multi-drug resistant Mycobacterium tuberculosis 8666/2010 after 21 days; type: toxicity; conditions: read-out: Selectivity Index
[8] = tested on: Mycobacterium tuberculosis; assay: Antimycobacterial activity against multi-drug resistant Mycobacterium tuberculosis 9449/2007 after 21 days; type: functional; conditions: 9449/2007, 504 h; method in brief: as §2
[9] = Selectivity index, ratio of IC50 for human HepG2 cells to MIC>99 for antimycobacterial activity against multi-drug resistant Mycobacterium tuberculosis 234/2005 after 14 days; type: toxicity; conditions: read-out: Selectivity Index; method in brief: as §1
[10] = Selectivity index, ratio of IC50 for human A431 cells to MIC>99 for antimycobacterial activity against multi-drug resistant Mycobacterium tuberculosis Praha 4 after 21 days; type: toxicity; conditions: read-out: Selectivity Index
Method in brief: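 SI from A431 IC50 and M. tuberculosis MIC. A431 cells: DMEM + 10% FBS, seeded 10,000/well, treated after 24 h for 48 h, 0.1% DMSO (100%) and 10% SDS (0%) controls, MTS absorbance at 490 nm.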

[11] = Selectivity index, ratio of IC50 for human A431 cells to MIC>99 for antimycobacterial activity against multi-drug resistant Mycobacterium tuberculosis 234/2005 after 14 days; type: toxicity; conditions: read-out: Selectivity Index
[12] = Selectivity index, ratio of IC50 for human HepG2 cells to MIC>99 for antimycobacterial activity against multi-drug resistant Mycobacterium tuberculosis Praha 1 after 14 days; type: toxicity; conditions: read-out: Selectivity Index; method in brief: as §1
[13] = tested on: Mycobacterium tuberculosis; assay: microbe, parasite or virus in culture; conditions: 234/2005, 336 h
[14] = Selectivity index, ratio of IC50 for human HepG2 cells to MIC>99 for antimycobacterial activity against multi-drug resistant Mycobacterium tuberculosis 234/2005 after 21 days; type: toxicity; conditions: read-out: Selectivity Index; method in brief: as §1
[15] = Selectivity index, ratio of IC50 for human A431 cells to MIC>99 for antimycobacterial activity against multi-drug resistant Mycobacterium tuberculosis 8666/2010 after 14 days; type: toxicity; conditions: read-out: Selectivity Index
[16] = Selectivity index, ratio of IC50 for human HepG2 cells to MIC>99 for antimycobacterial activity against multi-drug resistant Mycobacterium tuberculosis Praha 4 after 14 days; type: toxicity; conditions: read-out: Selectivity Index; method in brief: as §1
[17] = Selectivity index, ratio of IC50 for human A431 cells to MIC>99 for antimycobacterial activity against multi-drug resistant Mycobacterium tuberculosis Praha 1 after 14 days; type: toxicity; conditions: read-out: Selectivity Index
[18] = Selectivity index, ratio of IC50 for human HepG2 cells to MIC>99 for antimycobacterial activity against multi-drug resistant Mycobacterium tuberculosis 7357/1998 after 21 days; type: toxicity; conditions: read-out: Selectivity Index; method in brief: as §1
[19] = tested on: Mycobacterium tuberculosis; assay: Antimycobacterial activity against multi-drug resistant Mycobacterium tuberculosis Praha 4 after 14 days; conditions: Praha 4, 336 h
[20] = Selectivity index, ratio of IC50 for human HepG2 cells to MIC>99 for antimycobacterial activity against multi-drug resistant Mycobacterium tuberculosis 9449/2007 after 14 days; type: toxicity; conditions: read-out: Selectivity Index; method in brief: as §1
[21] = tested on: Mycobacterium tuberculosis; assay: Antimycobacterial activity against multi-drug resistant Mycobacterium tuberculosis Praha 1 after 21 days; type: functional; conditions: Praha 1, 504 h; method in brief: as §2
[22] = Selectivity index, ratio of IC50 for human A431 cells to MIC>99 for antimycobacterial activity against multi-drug resistant Mycobacterium tuberculosis Praha 1 after 21 days; type: toxicity; conditions: read-out: Selectivity Index
[23] = Selectivity index, ratio of IC50 for human A431 cells to MIC>99 for antimycobacterial activity against multi-drug resistant Mycobacterium tuberculosis 234/2005 after 21 days; type: toxicity; conditions: read-out: Selectivity Index
[24] = Selectivity index, ratio of IC50 for human A431 cells to MIC>99 for antimycobacterial activity against multi-drug resistant Mycobacterium tuberculosis 9449/2007 after 21 days; type: toxicity; conditions: read-out: Selectivity Index
[25] = Selectivity index, ratio of IC50 for human HepG2 cells to MIC>99 for antimycobacterial activity against multi-drug resistant Mycobacterium tuberculosis 9449/2007 after 21 days; type: toxicity; conditions: read-out: Selectivity Index; method in brief: as §1
[26] = Selectivity index, ratio of IC50 for human A431 cells to MIC>99 for antimycobacterial activity against multi-drug resistant Mycobacterium tuberculosis 9449/2007 after 14 days; type: toxicity; conditions: read-out: Selectivity Index
[27] = Selectivity index, ratio of IC50 for human A431 cells to MIC>99 for antimycobacterial activity against multi-drug resistant Mycobacterium tuberculosis Praha 4 after 14 days; type: toxicity; conditions: read-out: Selectivity Index
[28] = Selectivity index, ratio of IC50 for human HepG2 cells to MIC>99 for antimycobacterial activity against multi-drug resistant Mycobacterium tuberculosis Praha 1 after 21 days; type: toxicity; conditions: read-out: Selectivity Index; method in brief: as §1
[29] = Selectivity index, ratio of IC50 for human HepG2 cells to MIC>99 for antimycobacterial activity against multi-drug resistant Mycobacterium tuberculosis 8666/2010 after 14 days; type: toxicity; conditions: read-out: Selectivity Index; method in brief: as §1
[30] = tested on: Mycobacterium tuberculosis; assay: Antimycobacterial activity against multi-drug resistant Mycobacterium tuberculosis Praha 4 after 21 days; type: functional; conditions: Praha 4, 504 h; method in brief: as §2
[31] = tested on: Mycobacterium tuberculosis; assay: Antimycobacterial activity against multi-drug resistant Mycobacterium tuberculosis Praha 1 after 14 days; type: functional; conditions: Praha 1, 336 h; method in brief: as §2
[32] = tested on: Mycobacterium tuberculosis; assay: Antimycobacterial activity against multi-drug resistant Mycobacterium tuberculosis 8666/2010 after 14 days; type: functional; conditions: 8666/2010, 336 h; method in brief: as §2
[33] = tested on: Mycobacterium tuberculosis; assay: Antimycobacterial activity against multi-drug resistant Mycobacterium tuberculosis 7357/1998 after 14 days; type: functional; conditions: 7357/1998, 336 h; method in brief: as §2
[34] = tested on: Mycobacterium tuberculosis; assay: Antimycobacterial activity against multi-drug resistant Mycobacterium tuberculosis 234/2005 after 21 days; type: functional; conditions: 234/2005, 504 h; method in brief: as §2
[35] = Selectivity index, ratio of IC50 for human HepG2 cells to MIC>99 for antimycobacterial activity against multi-drug resistant Mycobacterium tuberculosis 7357/1998 after 14 days; type: toxicity; conditions: read-out: Selectivity Index; method in brief: as §1
[36] = Selectivity index, ratio of IC50 for human A431 cells to MIC>99 for antimycobacterial activity against multi-drug resistant Mycobacterium tuberculosis 7357/1998 after 21 days; type: toxicity; conditions: read-out: Selectivity Index

O=[N+]([O-])c1cc(-c2nnc(SCc3ccccc3)n2Cc2ccccc2)cc(C(F)(F)F)c1
selectivity ratio at 336 h [1]: > 100
selectivity ratio at 504 h [2]: > 100
selectivity ratio at 504 h [3]: > 100
MIC99 [4]: 0.125 µM (≈ 0.0588 µg/mL)
MIC99 [5]: 0.125 µM (≈ 0.0588 µg/mL)
MIC99 [6]: 0.06 µM (≈ 0.0282 µg/mL)
selectivity ratio at 504 h [7]: > 100
MIC99 [8]: 0.06 µM (≈ 0.0282 µg/mL)
selectivity ratio at 336 h [9]: > 100
selectivity ratio at 504 h [10]: > 100
selectivity ratio at 336 h [11]: > 100
selectivity ratio at 336 h [12]: > 100
MIC99 [13]: 0.06 µM (≈ 0.0282 µg/mL)
selectivity ratio at 504 h [14]: > 100
selectivity ratio at 336 h [15]: > 100
selectivity ratio at 336 h [16]: > 100
selectivity ratio at 336 h [17]: > 100
selectivity ratio at 504 h [18]: > 100
MIC99 [19]: 0.06 µM (≈ 0.0282 µg/mL)
selectivity ratio at 336 h [20]: > 100
MIC99 [21]: 0.06 µM (≈ 0.0282 µg/mL)
selectivity ratio at 504 h [22]: > 100
selectivity ratio at 504 h [23]: > 100
selectivity ratio at 504 h [24]: > 100
selectivity ratio at 504 h [25]: > 100
selectivity ratio at 336 h [26]: > 100
selectivity ratio at 336 h [27]: > 100
selectivity ratio at 504 h [28]: > 100
selectivity ratio at 336 h [29]: > 100
MIC99 [30]: 0.06 µM (≈ 0.0282 µg/mL)
MIC99 [31]: 0.06 µM (≈ 0.0282 µg/mL)
MIC99 [32]: 0.06 µM (≈ 0.0282 µg/mL)
MIC99 [33]: 0.06 µM (≈ 0.0282 µg/mL)
MIC99 [34]: 0.06 µM (≈ 0.0282 µg/mL)
selectivity ratio at 336 h [35]: > 100
selectivity ratio at 504 h [36]: > 100
